Compound activity as filed in PubChem BioAssay.
Hits are enriched below; roughly 3.9% of the tested compounds scored in any of these assays.
CRFR2-BP antag – CRF-BP/CRF-R2 complex antagonism; HEK293 CRF-R2/CRF-BP, CRF-induced calcium fluorescence; inhibition, % at 11.8 µM; actives 0.59% (n = 350,000);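 active = inhibition of the ligand-induced calcium signal above about 50% at the single tested concentration, limit read from the data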
TAAR1 antag – human TAAR1 antagonism; CHO RD-HGA16 TAAR1, Fluo-8 calcium fluorescence, antagonist; actives 1.5% (n = 360,000); inhibition, % at 3 µM; Q96RJ0;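 active = inhibition above a per-plate cutoff, the mean inhibition of test compounds on that plate plus 3 SD, cut at about 49% in these data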;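 note: 0% = DMSO plus EC80 beta-PEA response and 100% = DMSO alone without agonist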
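System: CHO RD-HGA16 cells bearing hTAAR1. Reagent: EC80 β-phenethylamine stimulus. Schedule: seeding 17-24 h prior, 75-min 37 °C, 30-min RT dye loading. Signal: Fluo-8 intracellular calcium dye fluorescence, real-time kinetic reads. Read-out: % inhibition from peak post-agonist over basal fluorescence ratio. Benchmarks: vehicle wells and EC80 agonist wells. Replicates: n of 1.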
ANO1 block – inhibitors of mouse TMEM16A calcium-activated chloride channel. Q8BHY3. HEK293 TMEM16A/YFP iodide influx fluorescence, ionomycin. normalized B-score (activity score, 25-100; higher = stronger inhibition) at 10 µM. actives 1.2% (n = 310,000). AID 588511;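 active = ratio plate-corrected score three or more library SD toward inhibition, starting fluorescence score within five deviations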;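 note: score derived from kinetic fluorescence span divided by baseline fluorescence per well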
Target sequence (Q8BHY3 whole entry, looked up): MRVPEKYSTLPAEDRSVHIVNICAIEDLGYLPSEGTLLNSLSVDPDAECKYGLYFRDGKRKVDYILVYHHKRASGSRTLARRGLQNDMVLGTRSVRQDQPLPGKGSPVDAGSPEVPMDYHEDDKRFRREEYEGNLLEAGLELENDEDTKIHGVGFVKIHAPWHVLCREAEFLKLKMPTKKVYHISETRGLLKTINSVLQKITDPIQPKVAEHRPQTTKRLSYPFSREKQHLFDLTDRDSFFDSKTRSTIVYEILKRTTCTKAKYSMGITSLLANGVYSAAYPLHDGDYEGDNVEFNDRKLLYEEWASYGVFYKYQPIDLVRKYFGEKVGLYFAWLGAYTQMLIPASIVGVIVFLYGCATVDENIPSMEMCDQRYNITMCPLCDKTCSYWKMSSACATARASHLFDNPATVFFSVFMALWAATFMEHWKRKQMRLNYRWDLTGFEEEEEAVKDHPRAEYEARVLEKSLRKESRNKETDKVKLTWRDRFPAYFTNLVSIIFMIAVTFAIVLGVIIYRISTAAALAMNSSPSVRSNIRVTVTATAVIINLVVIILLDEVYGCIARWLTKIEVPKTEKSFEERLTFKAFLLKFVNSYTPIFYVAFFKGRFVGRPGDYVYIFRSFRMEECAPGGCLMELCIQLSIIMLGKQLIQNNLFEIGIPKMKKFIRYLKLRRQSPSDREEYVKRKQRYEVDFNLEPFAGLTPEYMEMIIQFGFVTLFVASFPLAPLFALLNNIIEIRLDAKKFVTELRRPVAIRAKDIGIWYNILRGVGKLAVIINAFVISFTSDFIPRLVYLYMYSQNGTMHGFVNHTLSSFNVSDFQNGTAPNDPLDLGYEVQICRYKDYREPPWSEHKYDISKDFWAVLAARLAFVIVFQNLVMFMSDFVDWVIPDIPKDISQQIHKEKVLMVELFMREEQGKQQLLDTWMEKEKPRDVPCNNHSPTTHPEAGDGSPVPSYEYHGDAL
CRFBP-R2 agonist – agonists of human CRF-binding protein/CRF-R2 receptor complex; HEK293 CRF-R2/CRF-BP, calcium dye fluorescence (FLIPR); percent of saturating CRF peptide response; activation, % at 13.2 µM; actives 0.46% (n = 350,000); AID 588473;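 active = activation of at least 50%, plus an integration ratio under a set limit after plate pattern correction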;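 note: plate controls were neutral control wells without compound for no effect and CRF at EC100 for full effect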
TMEM16A act – activators or potentiators of mouse TMEM16A chloride channel; AID 623877; actives 0.3% (n = 340,000); B-score at 10 µM; HEK293 TMEM16A/YFP-H148Q/I152L, iodide quench fluorescence; active compounds read low; Q8BHY3;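 active = fluorescence-ratio B-score plate-corrected deviation score at least 3 library SD below zero, with starting fluorescence score within 5 deviations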;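 note: channel opened by trigger with iodide after compound preincubation; score built on the fluorescence ratio of max minus min over baseline; more negative score means more quench and so TMEM16A activation or potentiation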
TAAR1 ag – agonists of human TAAR1; Q96RJ0; CHO RD-HGA16 TAAR1, Fluo-8 calcium fluorescence; vehicle wells 0%, saturating PEA agonist 100%; activation, % at 3 µM; actives 0.99% (n = 360,000);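 active = activation above the mean activation of all test compounds in the run plus 3 SD, cut at about 38% in these data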
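Signal – calcium-sensitive Fluo-8 signal, excitation 470-495, emission 515-575 nm · System – RD-HGA16 (CHO) cells co-expressing Gα16 and hTAAR1 · Incubation – 17-24 h seeding, 75 min 37 °C dye, 30 min RT · Compound dosing – 3 µM single concentration · Repeats – no replicates (n 1)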
TMEM16A reconf – reconfirmed blocker of mouse TMEM16A calcium-activated chloride channel | inhibition, % at 10 µM | HEK293 TMEM16A/YFP-H148Q, iodide quench fluorescence; ionomycin added to raise cell calcium | actives 39% (n = 2,300) | shares compounds with ANO1 block | AID 652189;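 active = mean duplicate percent inhibition, scaled so buffer wells are 0 and the reference blocker 100, over three buffer SD above buffer mean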
TMEM16A Ca cntr – calcium mobilization counter-screen hit for TMEM16A inhibitor series; TMEM16A/YFP HEK293, Fluo4 calcium mobilization; actives 2% (n = 2,300); calcium response (% of ionomycin), % at 10 µM; shares compounds with ANO1 block;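 active = duplicate-averaged calcium signal over 20% of the ionomycin maximum, relative to buffer baseline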;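 note: each well's signal is peak minus trough fluorescence divided by its pre-addition baseline; 0% = buffer wells and 100% = ionomycin wells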
Parental YFP cnt – parental YFP-HEK293 iodide quench counter-screen activity. shares compounds with ANO1 block. ionomycin. YFP ratio F(max-min)/F0 at 10 µM. 2,300 tested, under 10 active;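 active = yellow fluorescent protein signal ratio exceeding the buffer control mean by over 5 SD of those controls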;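 note: ratio is mean of duplicate wells from kinetic YFP trace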
ClC-1 inh – rat ClC-1 inhibition, TMEM16A specificity screen; shares compounds with ANO1 block; CHO ClC-1-YFP, iodide influx fluorescence quench; iodide control reads 0, buffer control 100; ratio percent, % at 10 µM; 2,300 tested, under 10 active; AID 652236;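 active = duplicate-mean ratio percent above the mean of iodide-only control wells, which defines zero, plus 5 of their SD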;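 note: higher percent means stronger block of ClC-1 iodide influx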
The depositor's hits bear a star; i = inactive; . = no result shown.

SMILES	CRFR2-BP antag	TAAR1 antag	ANO1 block	CRFBP-R2 agonist	TMEM16A act	TAAR1 ag	TMEM16A reconf	TMEM16A Ca cntr	Parental YFP cnt	ClC-1 inh
CCCCn1c(N)c(N(CC(C)C)C(=O)CCNC(=O)c2ccc([N+](=O)[O-])cc2)c(=O)[nH]c1=O	-5.5	-12.9	.	-0.1	i	1.4	.	.	.	.
O=S(=O)(Cc1cc(Cl)nc(-c2ccccc2)n1)c1ccccc1	1.6	-4.3	i	-1.0	i	-1.7	.	.	.	.
CCC1SC2=NC(C)=C(C(=O)OCCOC)C(/C=C/c3ccccc3OC)N2C1=O (stereo not given)	0.1	-2.4	i	0.3	i	5.9	.	.	.	.
CCOc1cc(/C=C2/C(=O)N(c3ccccc3)N=C2C)ccc1OC(=O)c1cccs1	-40.0	.	25*	4.6	i	.	i	i	-1.05	-10.5
Cc1ccc(C)c(N2CCN(S(=O)(=O)c3csc(C(N)=O)c3)CC2)c1	-9.7	-5.8	25*	-0.6	i	6.7	i	i	-0.884	0.5
N#C/C(=C\c1ccc(N2CCOCC2)o1)C(=O)NC1CCCCC1	-85.6	13.3	i	96.0*	i	8.0	i	i	-0.935	-19.0
CC(=O)c1ccc(NS(=O)(=O)c2ccc(CC(C)C)cc2)cc1	4.3	18.7	100*	0.9	i	27.8	53.5%*	i	-1.07	-5.5
Cc1nc(SCc2ccc(Cl)c(Cl)c2)ncc1C(=O)O	-8.1	-8.5	25*	6.7	i	0.9	22.0%*	i	-0.733	-5.0
COc1ccc(N(C)C2=NS(=O)(=O)c3ccccc32)cc1	4.2	-0.1	100*	6.5	i	5.2	i	i	-1.09	-2.0
Brc1ccc(-c2csc(N3CCOCC3)n2)cc1	-6.7	14.6	i	-0.5	i	4.4	.	.	.	.
O=C(C(=O)N1CCN(c2ccccc2)CC1)c1ccco1	.	-25.0	.	.	.	2.9	.	.	.	.
O=C(O)COc1ccccc1/C=C1\SC(=S)N(NC(=O)c2ccccc2O)C1=O	-4.9	-5.5	i	0.6	i	9.7	i	i	-0.849	19.0
O=C(CSc1nnc(C2CC2)n1CC1CCCO1)Nc1ccc(Cl)cc1 (stereo not given)	-7.6	-8.4	i	-0.1	i	-0.1	.	.	.	.
CCN1C(Nc2ccccc2)=NC[C@@H]1CC(C)C	-3.3	-10.8	i	0.7	i	8.8	.	.	.	.
CCOc1ccc(NS(=O)(=O)c2cc(OC)ccc2OC)cc1	8.3	-19.1	i	-0.5	i	7.9	.	.	.	.
Cc1[nH]n(-c2ccccc2)c(=O)c1N=Nc1c(O)cc(S(=O)(=O)N(C)C)c2ccccc12	42.1	20.4	100*	-1.2	i	8.3	48.0%*	i	-0.95	-3.0
Cc1cc(O)c(C(C)C)cc1N=Nc1ccccc1C(=O)O	7.3	-47.5	i	-0.7	i	2.1	37.5%*	i	-0.732	-8.0
O=C(c1ccc2c(c1)OCO2)C1CCCN(Cc2ccc(OC(F)F)cc2)C1 (stereo not given)	6.6	1.8	25*	0.5	i	-0.7	21.0%*	i	-1.03	-13.5
CCS(=O)(=O)N1Cc2ccccc2CC1C(=O)Nc1cccc(S(=O)(=O)N(C)C)c1 (stereo not given)	2.2	2.4	i	-1.2	.	-0.3	.	.	.	.
Cc1nnc(SCC(=O)Nc2nc(-c3ccccc3)cs2)n1N	-2.4	14.6	100*	-4.3	i	7.4	i	i	-1	-10.0
S=c1[nH]c2cc(-c3ccccc3)ccc2o1	6.5	5.3	25*	-0.3	i	2.6	i	i	-1.03	-9.5
CC(OC(=O)CCc1nc2ccccc2c(=O)[nH]1)C(=O)c1ccc(C(C)(C)C)cc1 (stereo not given)	-61.6	41.4	100*	0.7	i	15.6	28.0%*	i	-1.02	-23.5
N#CC1=C(N)OC2=C(CCc3ccccc32)C1c1ccccc1 (stereo not given)	-2.4	-3.1	100*	-0.1	i	1.7	51.5%*	i	-1.1	-10.0
O=C(Nc1cccc(F)c1)NC1CC2CCCC(C1)N2C1CC1 (stereo not given)	11.8	-1.0	i	-1.0	i	13.9	.	.	.	.
CCCS(=O)(=O)NC(=O)C1(C)CCN(C(=O)c2cccnc2Oc2ccccc2)C1 (stereo not given)	.	-6.6	.	.	.	2.9	.	.	.	.
SMILES	CRFR2-BP antag	TAAR1 antag	ANO1 block	CRFBP-R2 agonist	TMEM16A act	TAAR1 ag	TMEM16A reconf	TMEM16A Ca cntr	Parental YFP cnt	ClC-1 inh
COc1ccc(C(=O)O/N=C(\N)Cc2ccc([N+](=O)[O-])cc2)c(OC)c1	26.3	-6.2	i	0.7	i	0.3	.	.	.	.
Cc1cc(C)n(-c2nc3sc4c(c3c3nnc(SC(C)C)n23)CC(C)(C)OC4)n1	20.4	0.8	100*	-1.4	i	3.6	i	i	-1.05	-7.0
CC(OC(=O)c1ccc(NC(=O)CC#N)cc1)C(=O)Nc1ccc(Oc2ccccc2)cc1 (stereo not given)	.	-6.1	i	.	i	-0.1	.	.	.	.
CC[n+]1c(/C=C2/C=C(C)CC(C)(C)C2)sc2ccc(OC)cc21	23.6	-4.5	25*	-2.8	i	3.2	55.5%*	i	-0.888	-25.5
Cc1cc(C(=O)COc2ccccc2C(N)=O)c(C)n1CC1CCCO1 (stereo not given)	4.2	19.4	100*	2.1	i	10.4	19.5%*	i	-0.814	-33.0
Fc1ccc(-c2nnc(CN3CCN(c4ncc(C(F)(F)F)cc4Cl)CC3)o2)cc1	3.8	6.3	100*	0.7	i	1.8	i	i	-1.12	-19.0
Cc1c(NC(=S)NC(=O)c2sc3ccccc3c2Cl)cccc1C(=O)O	23.2	5.6	i	-0.4	i	2.4	.	.	.	.
O=C(NCc1ccc(F)cc1)c1cccc2c1C(=O)c1ccc(Cl)cc1S2(=O)=O	.	0.5	.	.	.	9.0	.	.	.	.
CCOC(=O)/C=c1\s/c(=C\c2ccc3cc(OC)ccc3c2)c(=O)n1CC(=O)NCc1ccc2c(c1)OCO2	-27.9	-23.8	i	36.9	i	0.1	31.0%*	i	-0.977	17.0
CCOC(=O)c1c(C)[nH]c(C(=O)OC/C(O)=C(\C#N)c2nc3ccccc3[nH]2)c1C	-15.0	.	100*	2.5	-7.46*	.	i	i	-0.929	-0.5
CS(=O)(=O)c1ccc(-c2csc(C(O)c3cccc(Cl)c3)n2)cc1 (stereo not given)	.	25.4	.	.	.	2.5	.	.	.	.
O=C(Cn1c(=O)n(CCCCC(=O)NC2CCCC2)c(=O)c2ccccc21)NCCC1=CCCCC1	10.5	11.3	100*	-0.3	i	7.3	i	i	-0.817	-3.0
